Measured values reported in ChEMBL document CHEMBL2331329, “Synthesis and biological evaluation of 2-(alkoxycarbonyl)-3-anilinobenzo[b]thiophenes and thieno[2,3-b]pyridines as new potent anticancer agents” (J Med Chem, 2013).
Activity calls are given as the source filed them. No cut-off for these calls is given here.

What was measured:
HeLa [1] = assay: Induction of apoptosis in human HeLa cells assessed as ROS production at 10 to 100 nM after 24 to 48 hrs by HE staining-based flow cytometry relative to control; type: functional, cell-based
Method in brief: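 HeLa cells treated 24 or 48 h, then stained with H2-DCFDA or hydroethidine. ROS read by flow cytometry against untreated control. Mean ± SEM of three independent experiments.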

[2] = Inhibition of bovine brain tubulin polymerization after 20 mins by turbidimetric analysis; set-up: species or system Bos taurus
Method in brief: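 Bovine brain tubulin (10 μM) preincubated with varying compound concentrations in glutamate buffer at 30 °C, chilled to 0 °C, 0.4 mM GTP added, then warmed to 30 °C in a recording spectrophotometer.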

Jurkat [3] = assay: Cytotoxicity against human Jurkat cells after 72 hrs by MTT assay; type: functional, cell-based
Method in brief: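 Cells plated at 8 × 10^3 per well, 18 h at 37 °C, 5% CO2, then fresh medium with graded compound concentrations (DMSO ≤0.25%) for 72 h. Jurkat, SEM, HL-60 grown in RPMI-1640; A549, HeLa, HT-29, MCF-7 in DMEM; 10% FBS with penicillin/streptomycin. MTT viability read-out; IC50 vs 0.25% DMSO controls; mean ± SE of at least three independent experiments.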

Bos taurus [4] = organism: Bos taurus; assay: Displacement of [3H]colchicine from bovine brain tubulin at 5 uM after 20 mins by turbidimetric analysis
HeLa [5] = assay: Cell cycle arrest in human HeLa cells assessed as reduction in phosphorylated cdc2 Tyr15 level at 10 to 100 nM after 24 to 48 hrs by Western Blot analysis; type: functional, cell-based
Method in brief: (§1)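 HeLa cells exposed to 10 or 100 nM for 24 or 48 h, washed in ice-cold PBS, lysed on ice 30 min, spun at 15000g at 4 °C. 20 μg protein run on 7.5–15% SDS–PAGE, blotted to PVDF, blocked overnight at 4 °C. Primary antibodies 2 h at room temperature, peroxidase secondary 60 min, ECL detection, β-actin reprobe as loading control.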

HeLa [6] = assay: Induction of apoptosis in human HeLa cells assessed as reduction of Xiap expression at 10 nM after 24 hrs by Western Blot analysis; type: functional, cell-based; method in brief: as §1
PBL [7] = assay: Cytotoxicity against human PBL cells after 72 hrs by MTT assay; type: cell-based
Method in brief: (§2)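 Peripheral blood lymphocytes from healthy donors isolated on a Lymphoprep gradient and rested overnight in RPMI-1640 with 10% FBS. Nonadherent cells at 5 × 10^5 cells/mL, with 2.5 μg/mL PHA for proliferating cultures or without it for resting ones. Compound exposure 72 h, viability by MTT. Mean ± SEM of three experiments.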

HT-29 [8] = assay: Cell cycle arrest in human HT-29 cells assessed as accumulation at G2/M phase at 20 nM after 24 hrs by propidium iodide staining-based flow cytometry; type: functional
Method in brief: (§3)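 Jurkat, HT-29 and HeLa cells in exponential growth (5 × 10^5 cells) treated 24 h at a range of concentrations. Fixed in ice-cold 70% ethanol, lysed with buffer containing RNase A and 0.1% Triton X-100, stained with propidium iodide. DNA content read by flow cytometry and the percentage of cells per cycle phase derived from DNA histograms.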

Bos taurus [9] = organism: Bos taurus; assay: Displacement of [3H]colchicine from bovine brain tubulin at 1 uM after 20 mins by turbidimetric analysis
HeLa [10] = assay: Cell cycle arrest in human HeLa cells assessed as increase in activated cdc25 level at 10 to 100 nM after 24 to 48 hrs by Western Blot analysis; type: functional, cell-based; method in brief: as §1
PBL [11] = assay: Cytotoxicity against human PHA-stimulated PBL cells after 72 hrs by MTT assay; type: cell-based; method in brief: as §2
[12] = Cytotoxicity against human LoVo/DX cells after 72 hrs by MTT assay; type: functional, cell-based
Method in brief: (§4)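 MTT viability test: 8 × 10^3 cells per well settled 18 h at 37 °C, 5% CO2, then given fresh medium with compound (from 10 mM DMSO stocks, final DMSO ≤0.25%) for 72 h. […] CEMVbl-100 is a vinblastine-selected P-gp line; LoVoDoxo is grown in Ham's F12 with 0.1 μg/mL doxorubicin. Resistance index = resistant IC50/parental IC50.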

HL-60 = assay: Ratio of Combretastatin A-4 IC50 to compound IC50 for human HL60 cells; type: functional
HeLa [13] = assay: Induction of apoptosis in human HeLa cells assessed as mitochondrial membrane depolarization after 24 to 48 hrs by JC-1 staining; type: functional, cell-based
Method in brief: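 HeLa cells treated 24 or 48 h, then stained with the potentiometric dye JC-1. Proportion of cells with depolarised mitochondria read by flow cytometry. Mean ± SEM of three independent experiments.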

HT-29 [14] = assay: Ratio of Combretastatin A-4 IC50 to compound IC50 for human HT-29 cells; type: functional
HeLa [15] = assay: Cell cycle arrest in human HeLa cells assessed as variation in cyclin B expression at 10 to 100 nM after 24 to 48 hrs by Western Blot analysis; type: functional, cell-based; method in brief: as §1
HeLa [16] = assay: Induction of apoptosis in human HeLa cells assessed as early apoptotic cells after 24 to 48 hrs by annexin V-FITC/Propidium iodide staining-based flow cytometry; type: functional, cell-based
Method in brief: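 HeLa cells treated 24 or 48 h, then co-labelled with annexin-V–FITC and propidium iodide. Flow cytometry with 488 nm excitation and emission at 525 nm (FITC) and 585 nm (PI); early apoptotic cells counted as annexin-V+/PI−. Mean ± SEM of three independent experiments.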

HeLa [17] = assay: Induction of apoptosis in human HeLa cells assessed as phosphorylated Mcl-1 at 10 nM after 48 hrs by Western Blot analysis; type: functional, cell-based; method in brief: as §1
[18] = Antitumor activity against mouse BNL 1ME A.7R.1 cells xenografted in Balb/c mouse assessed as reduction in tumor growth at 5 mg/kg, ip QD for 7 days; type: functional; set-up: scale not given: the % may be the effect or the level left; conditions: route intraperitoneal
Method in brief: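 Male Balb/c mice, 8 weeks old, given 10^7 syngeneic BNL 1ME A.7R.1 hepatoma cells subcutaneously in the dorsal region in 200 μL PBS. Randomised to groups of five. Dosed intraperitoneally once daily for 7 days at 5 mg/kg in 0.9% NaCl with 5% PEG 400 and 0.5% Tween 80, against vehicle and CA-4P. Tumours measured daily by caliper, V = AB2/2; body weight recorded. Mean ± SEM.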

MCF7 [19] = assay: Cytotoxicity against human MCF7 cells after 72 hrs by MTT assay; type: functional, cell-based; conditions: MCF7, 72 h
HeLa [20] = assay: Cell cycle arrest in human HeLa cells assessed as accumulation at G2/M phase at >20 nM after 24 hrs by propidium iodide staining-based flow cytometry; type: functional; method in brief: as §3
HeLa [21] = assay: Ratio of Combretastatin A-4 IC50 to compound IC50 for human HeLa cells; type: functional
LoVo = assay: Cytotoxicity against human LoVo cells after 72 hrs by MTT assay; type: functional, cell-based; method in brief: as §4
A549 = assay: Ratio of Combretastatin A-4 IC50 to compound IC50 for human A549 cells; type: functional
Jurkat [22] = assay: Ratio of Combretastatin A-4 IC50 to compound IC50 for human Jurkat cells; type: functional
HeLa [23] = assay: Induction of apoptosis in human HeLa cells assessed as caspase-3 cleavage at 10 to 100 nM after 24 to 48 hrs by Western Blot analysis; type: functional, cell-based; method in brief: as §1
HeLa [24] = assay: Cell cycle arrest in human HeLa cells assessed as accumulation at G2/M phase after 24 hrs by propidium iodide staining-based flow cytometry; type: functional; method in brief: as §3
MCF7 [25] = assay: Ratio of Combretastatin A-4 IC50 to compound IC50 for human MCF7 cells; type: functional

For `COC(=O)c1sc2cc(OC)ccc2c1Nc1cc(OC)c(OC)c(OC)c1`, the Activity (HeLa [1]) was “Active”, the IC50 [2] was 880 nM and the IC50 (Jurkat [3]) was 1.7 nM. For the same compound, the inhibition (Bos taurus [4]) was 98%, the Activity (HeLa [5]) was “Active” and the Activity (HeLa [6]) was “Active”. The IC50 (PBL [7]) was over 10000 nM, the Activity (HT-29 [8]) was “Active” and the inhibition (Bos taurus [9]) was 85%. The Activity (HeLa [10]) was “Active”, the IC50 (PBL [11]) was over 10000 nM and the IC50 [12] was 0.4 nM. For the same compound, the “Ratio IC50” value (HL-60) was 2, the Activity (HeLa [13]) was “Dose-dependent effect” and the “Ratio IC50” value (HT-29 [14]) was 2. The Activity (HeLa [15]) was “inactive”, the Activity (HeLa [16]) was “Dose-dependent effect” and the Activity (HeLa [17]) was “inactive”. The Activity [18] was 68.5%, the IC50 (MCF7 [19]) was 0.7 nM and the Activity (HeLa [20]) was over 80%. The “Ratio IC50” value (HeLa [21]) was 2, the IC50 (LoVo) was 0.3 nM and the “Ratio IC50” value (A549) was 2. The “Ratio IC50” value (Jurkat [22]) was 2, the Activity (HeLa [23]) was “Active” and the Activity (HeLa [24]) was “Dose-dependent effect”. For the same compound, the “Ratio IC50” value (MCF7 [25]) was 2.
